Assay results reported in ChEMBL document CHEMBL3632545, “1,3-Disubstituted and 1,3,3-trisubstituted adamantyl-ureas with isoxazole as soluble epoxide hydrolase inhibitors” (Bioorg Med Chem Lett, 2015).
pIC50: −log10 of the molar value. Values after ≈ are worked out from the molar mass of the structure shown.

How the values were obtained:
[1] = biological target: T1, Bifunctional epoxide hydrolase 2 (Homo sapiens, UniProt P34913); assay: Inhibition of recombinant human soluble epoxide hydrolase using CMNPC as substrate by kinetic fluorescent assay
T1 sequence (P34913 whole entry): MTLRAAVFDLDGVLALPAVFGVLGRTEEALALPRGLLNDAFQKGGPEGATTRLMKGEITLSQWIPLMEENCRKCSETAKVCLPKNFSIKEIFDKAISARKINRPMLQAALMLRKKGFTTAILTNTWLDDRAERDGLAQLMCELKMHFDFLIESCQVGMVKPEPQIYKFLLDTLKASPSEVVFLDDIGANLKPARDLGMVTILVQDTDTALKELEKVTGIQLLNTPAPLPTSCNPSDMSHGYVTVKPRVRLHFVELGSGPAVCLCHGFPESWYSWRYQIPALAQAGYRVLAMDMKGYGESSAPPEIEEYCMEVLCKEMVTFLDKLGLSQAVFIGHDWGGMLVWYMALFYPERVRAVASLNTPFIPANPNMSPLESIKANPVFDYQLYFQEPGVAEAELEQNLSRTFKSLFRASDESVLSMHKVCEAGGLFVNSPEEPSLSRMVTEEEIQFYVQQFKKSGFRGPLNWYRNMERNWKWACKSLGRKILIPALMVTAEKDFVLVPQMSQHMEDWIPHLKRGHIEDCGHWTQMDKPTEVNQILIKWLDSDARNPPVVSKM
Procedure, shortened: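 Recombinant purified human sEH, CMNPC substrate, kinetic fluorescence read-out; IC50 derived. Where reported, values are the mean ± standard deviation of three separate measurements.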

[2] = Solubility of compound in sodium phosphate buffer at pH 7.4; assay type: physicochemical
Procedure, shortened: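 Measured in 0.1 M sodium phosphate buffer, pH 7.4, containing 1% DMSO; reported as a concentration range bracketing the solubility limit (μM).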

[3] = Metabolic stability in human liver microsomes assessed as compound remaining at 1 uM after 30 mins by LC/MS/MS analysis in presence of NADPH generating system; assay type: ADME; details: read-out: Stability
Procedure, shortened: (§1)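 Compound at 1 μM incubated with human liver microsomes (1 mg/mL) at 37°C for 30 minutes, with or without an NADPH generating system. Read-out is percent of compound remaining. Values are the average of triplicates ± standard deviation.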

[4] = Metabolic stability in human liver microsomes assessed as compound remaining at 1 uM after 30 mins by LC/MS/MS analysis in absence of NADPH generating system; assay type: ADME; details: read-out: Stability; procedure, shortened: as §1

Compound	pIC50 [1]	solubility [2] [µM]	remaining at 0.5 h, 1 µM [3] [%]	remaining at 0.5 h, 1 µM [4] [%]
CC(C)c1cc(CNC(=O)NCC23CC4CC(CC(C4)C2)C3)on1	7.35	125 (≈ 41.4 µg/mL)	–	–
Cc1cc(CNC(=O)NC23CC4CC(C)(CC(C)(C4)C2)C3)on1	6.91	200 (≈ 63.5 µg/mL)	0.1	83
CC(C)c1cc(CN(C)C(=O)NCC23CC4CC(CC(C4)C2)C3)no1	6.24	200 (≈ 69.1 µg/mL)	–	–
CC12CC3CC(C)(C1)CC(NC(=O)NCc1cc(-c4cccc(F)c4)no1)(C3)C2	7.77	75 (≈ 29.8 µg/mL)	0.4	92
COc1ccc(-c2cc(CNC(=O)NCC34CC5CC(CC(C5)C3)C4)no2)cc1	7.89	100 (≈ 39.6 µg/mL)	0.8	87
Cc1cc(C2CCCN2C(=O)NCC23CC4CC(CC(C4)C2)C3)on1 (stereo unspecified)	7.04	575 (≈ 197 µg/mL)	–	–
CC12CC3CC(C)(C1)CC(NC(=O)NCc1cc(-c4ccco4)on1)(C3)C2	8.39	75 (≈ 27.7 µg/mL)	0.3	95
O=C(NCc1cc(-c2ccc(F)cc2)no1)NCC12CC3CC(CC(C3)C1)C2	7.98	50 (≈ 19.2 µg/mL)	–	–
Cc1ccc(-c2cc(CNC(=O)NCC34CC5CC(CC(C5)C3)C4)no2)cc1	7.81	75 (≈ 28.5 µg/mL)	0.4	97
O=C(NCc1cc(-c2ccco2)on1)NCC12CC3CC(CC(C3)C1)C2	8.31	75 (≈ 26.7 µg/mL)	0.4	91
COc1ccc(-c2cc(CNC(=O)NC34CC5CC(C)(CC(C)(C5)C3)C4)no2)cc1	7.82	25 (≈ 10.2 µg/mL)	0.4	102
Cc1ccc(-c2cc(CNC(=O)NC34CC5CC(C)(CC(C)(C5)C3)C4)no2)cc1	7.59	125 (≈ 49.2 µg/mL)	0.4	115
Cc1cc(C2CCCN2C(=O)NCC23CC4CC(CC(C4)C2)C3)no1 (stereo unspecified)	6.28	525 (≈ 180 µg/mL)	–	–
Cc1cc(CNC(=O)NCC23CC4CC(CC(C4)C2)C3)on1	8.17	450 (≈ 137 µg/mL)	2.9	72
CC(C)c1cc(CN(C)C(=O)NCC23CC4CC(CC(C4)C2)C3)on1	6.72	350 (≈ 121 µg/mL)	–	–
CC(C)c1cc(C2CCCN2C(=O)NCC23CC4CC(CC(C4)C2)C3)no1 (stereo unspecified)	6.61	250 (≈ 92.9 µg/mL)	–	–
CCc1cc(CNC(=O)NCC23CC4CC(CC(C4)C2)C3)on1	7.53	300 (≈ 95.2 µg/mL)	–	–
O=C(NCc1cc(-c2cccc(F)c2)no1)NCC12CC3CC(CC(C3)C1)C2	7.78	75 (≈ 28.8 µg/mL)	0.3	97
